Measured values: ChEMBL document CHEMBL3259713, “Dissecting the structure of thiopeptides: assessment of thiazoline and tail moieties of baringolin and antibacterial activity optimization” (J Med Chem, 2014)
Converted amounts (≈) assume the structure as drawn. Square brackets hold non-standard residues; d marks the D form. Peptide text beside a SMILES is read from it. * marks the point of attachment. Dha = C=C(N)C(=O)O; X1 = O=C(c1cscn1)*

How the values were obtained:
Staphylococcus aureus = assay: Antibacterial activity against Staphylococcus aureus assessed as growth inhibition after 24 hrs by CLSI M7-A9 broth microdilution method; format: functional
Outline: (§1)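 Isolates from frozen stocks subcultured at least twice on sheep blood agar and grown 24 h before testing. Inoculum made by direct suspension in saline to 0.5 McFarland turbidity. MIC determined by broth microdilution in Mueller-Hinton broth following CLSI M7-A9, incubated at 35 °C for 24 h.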

[1] = Solubility of the compound in 0.1 M phosphate buffer after 48 hrs by spectrophotometer analysis; format: physicochemical
Outline: (§2)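 About 1 mg of solid was combined with a known volume of solvent so that the solution was saturated. It was vortexed 1 min, shaken 48 h and centrifuged at 10000 rpm for 3 min. Dissolved compound in the supernatant was measured by absorbance at 304 nm.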

Micrococcus luteus = assay: Antibacterial activity against Micrococcus luteus ATCC 9341 assessed as growth inhibition after 24 hrs by CLSI M7-A9 broth microdilution method; format: functional; settings: ATCC 9341, 24 h; outline: as §1
Bacillus subtilis = assay: Antibacterial activity against Bacillus subtilis ATCC 6633 assessed as growth inhibition after 24 hrs by CLSI M7-A9 broth microdilution method; format: functional; settings: ATCC 6633, 24 h; outline: as §1
Cutibacterium acnes = assay: Antibacterial activity against Propionibacterium acnes assessed as growth inhibition after 24 hrs by CLSI M11-A8 broth microdilution method; format: functional
Outline: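 This anaerobe was subcultured at least twice from frozen stock on supplemented Brucella agar and grown 48 h before testing. Inoculum was a direct saline suspension at 0.5 McFarland. MIC was by microdilution in Brucella broth with hemin (5 μg/mL), vitamin K1 and 5% lysed horse blood per CLSI M11-A8, 35 °C for 24 h under anaerobic conditions.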

[2] = Solubility of the compound in water after 48 hrs by spectrophotometer analysis; format: physicochemical; outline: as §2

| Compound | MIC (Staphylococcus aureus) | solubility at 48 h [1] | MIC (Micrococcus luteus) | MIC (Bacillus subtilis) | MIC (Cutibacterium acnes) | solubility at 48 h [2] |
| --- | --- | --- | --- | --- | --- | --- |
| Cc1oc2nc1C(=O)N[C@@H](CC(N)=O)c1nc(cs1)C(=O)N[C@@H](Cc1ccccc1)c1nc(cs1)C(=O)N[C@@H](Cc1ccc(O)cc1)C(=O)N1CCC[C@H]1c1nc(cs1)-c1nc(cs1)-c1nc(-c3nc(C(N)=O)cs3)ccc1-2 | 1 µg/mL (≈ 0.878 µM) | 7 µg/mL (≈ 6.15 µM) | > 8 µg/mL | 8 µg/mL (≈ 7.03 µM) | 8 µg/mL (≈ 7.03 µM) | – |
| Cc1oc2nc1C(=O)N[C@@H](CC(N)=O)c1nc(cs1)C(=O)N[C@@H](Cc1ccccc1)c1nc(cs1)C(=O)N[C@@H](Cc1ccc(O)cc1)C(=O)N1CCC[C@H]1c1nc(cs1)-c1nc(cs1)-c1nc(-c3nc(C(=O)O)cs3)ccc1-2 | 2 µg/mL (≈ 1.76 µM) | 23 µg/mL (≈ 20.2 µM) | > 8 µg/mL | 8 µg/mL (≈ 7.02 µM) | 2 µg/mL (≈ 1.76 µM) | – |
| Cc1oc2nc1C(=O)N[C@@H](CC(N)=O)c1nc(cs1)C(=O)N[C@@H](Cc1ccccc1)c1nc(cs1)C(=O)N[C@@H](Cc1ccc(O)cc1)C(=O)N1CCC[C@H]1c1nc(cs1)-c1nc(cs1)-c1nc(-c3nc(C(=O)N[C@H]4CC[C@H](C(=O)O)CC4)cs3)ccc1-2 | 0.03 µg/mL (≈ 0.0237 µM) | 18 µg/mL (≈ 14.2 µM) | 0.5 µg/mL (≈ 0.395 µM) | 0.03 µg/mL (≈ 0.0237 µM) | 0.06 µg/mL (≈ 0.0474 µM) | – |
| CCOC(=O)c1csc(-c2ccc3c(n2)-c2csc(n2)-c2csc(n2)[C@@H]2CCCN2C(=O)[C@H](Cc2ccc(O)cc2)NC(=O)C2CSC(=N2)[C@H](Cc2ccccc2)NC(=O)c2csc(n2)[C@H](CC(N)=O)NC(=O)c2nc-3oc2C)n1 (stereo partly drawn) | > 8 µg/mL | – | 4 µg/mL (≈ 3.42 µM) | 8 µg/mL (≈ 6.84 µM) | 4 µg/mL (≈ 3.42 µM) | – |
| C=C(NC(=O)C(=C)NC(=O)[C@@H]1CCCN1C(=O)[C@H](C)NC(=O)C(=C)NC(=O)c1csc(-c2ccc3c(n2)-c2csc(n2)-c2csc(n2)[C@@H]2CCCN2C(=O)[C@H](Cc2ccc(O)cc2)NC(=O)c2csc(n2)[C@H](Cc2ccccc2)NC(=O)c2csc(n2)[C@H](CC(N)=O)NC(=O)c2nc-3oc2C)n1)C(N)=O | 0.5 µg/mL (≈ 0.33 µM) | – | 2 µg/mL (≈ 1.32 µM) | 1 µg/mL (≈ 0.661 µM) | 8 µg/mL (≈ 5.28 µM) | – |
| C=C(NC(=O)[C@@H]1CCCN1C(=O)[C@H](C)NC(=O)C(=C)NC(=O)c1csc(-c2ccc3c(n2)-c2csc(n2)-c2csc(n2)[C@@H]2CCCN2C(=O)[C@H](Cc2ccc(O)cc2)NC(=O)c2csc(n2)[C@H](Cc2ccccc2)NC(=O)c2csc(n2)[C@H](CC(N)=O)NC(=O)c2nc-3oc2C)n1)C(N)=O | 0.5 µg/mL (≈ 0.346 µM) | – | 2 µg/mL (≈ 1.38 µM) | 0.5 µg/mL (≈ 0.346 µM) | 8 µg/mL (≈ 5.54 µM) | – |
| C=C(NC(=O)C(=C)NC(=O)[C@@H]1CCCN1C(=O)[C@H](C)NC(=O)C(=C)NC(=O)c1cscn1)C(N)=O (X1-[Dha]AP[Dha][Dha]-NH2) | > 8 µg/mL | 6650 µg/mL (≈ 13200 µM) | 2 µg/mL (≈ 3.97 µM) | > 8 µg/mL | 8 µg/mL (≈ 15.9 µM) | 4660 µg/mL (≈ 9260 µM) |
| CCOC(=O)c1csc(-c2ccc3c(n2)-c2csc(n2)-c2csc(n2)[C@@H]2CCCN2C(=O)[C@H](Cc2ccc(O)cc2)NC(=O)c2csc(n2)[C@H](Cc2ccccc2)NC(=O)c2csc(n2)[C@H](CC(N)=O)NC(=O)c2nc-3oc2C)n1 | > 8 µg/mL | – | 2 µg/mL (≈ 1.71 µM) | > 8 µg/mL | 4 µg/mL (≈ 3.43 µM) | – |

Now from value to compound:

| MIC (Staphylococcus aureus) | solubility at 48 h [1] | MIC (Micrococcus luteus) | MIC (Bacillus subtilis) | MIC (Cutibacterium acnes) | solubility at 48 h [2] | Compound |
| --- | --- | --- | --- | --- | --- | --- |
| 0.5 µg/mL (≈ 0.363 µM) | – | 2 µg/mL (≈ 1.45 µM) | 8 µg/mL (≈ 5.82 µM) | 4 µg/mL (≈ 2.91 µM) | – | C=C(NC(=O)c1csc(-c2ccc3c(n2)-c2csc(n2)-c2csc(n2)[C@@H]2CCCN2C(=O)[C@H](Cc2ccc(O)cc2)NC(=O)c2csc(n2)[C@H](Cc2ccccc2)NC(=O)c2csc(n2)[C@H](CC(N)=O)NC(=O)c2nc-3oc2C)n1)C(=O)N[C@@H](C)C(=O)N1CCC[C@H]1C(N)=O |
| 0.25 µg/mL (≈ 0.165 µM) | – | 0.5 µg/mL (≈ 0.33 µM) | 0.25 µg/mL (≈ 0.165 µM) | 0.125 µg/mL (≈ 0.0825 µM) | – | C=C(NC(=O)C(=C)NC(=O)[C@@H]1CCCN1C(=O)[C@H](C)NC(=O)C(=C)NC(=O)c1csc(-c2ccc3c(n2)-c2csc(n2)-c2csc(n2)[C@@H]2CCCN2C(=O)[C@H](Cc2ccc(O)cc2)NC(=O)[C@H]2CSC(=N2)[C@H](Cc2ccccc2)NC(=O)c2csc(n2)[C@H](CC(N)=O)NC(=O)c2nc-3oc2C)n1)C(N)=O |
| 0.5 µg/mL (≈ 0.346 µM) | – | 1 µg/mL (≈ 0.691 µM) | 0.5 µg/mL (≈ 0.346 µM) | 0.5 µg/mL (≈ 0.346 µM) | – | C=C(NC(=O)[C@@H]1CCCN1C(=O)[C@H](C)NC(=O)C(=C)NC(=O)c1csc(-c2ccc3c(n2)-c2csc(n2)-c2csc(n2)[C@@H]2CCCN2C(=O)[C@H](Cc2ccc(O)cc2)NC(=O)C2CSC(=N2)[C@H](Cc2ccccc2)NC(=O)c2csc(n2)[C@H](CC(N)=O)NC(=O)c2nc-3oc2C)n1)C(N)=O (stereo partly drawn) |
| 0.25 µg/mL (≈ 0.181 µM) | – | 0.5 µg/mL (≈ 0.363 µM) | 0.25 µg/mL (≈ 0.181 µM) | 0.125 µg/mL (≈ 0.0907 µM) | – | C=C(NC(=O)c1csc(-c2ccc3c(n2)-c2csc(n2)-c2csc(n2)[C@@H]2CCCN2C(=O)[C@H](Cc2ccc(O)cc2)NC(=O)C2CSC(=N2)[C@H](Cc2ccccc2)NC(=O)c2csc(n2)[C@H](CC(N)=O)NC(=O)c2nc-3oc2C)n1)C(=O)N[C@@H](C)C(=O)N1CCC[C@H]1C(N)=O (stereo partly drawn) |
